Measured values: publication PMC3580944 (Journal of medicinal chemistry, 2011)
pEC50: −log10 of the molar value. “Also recorded” adds a separate entry of the source. Read-outs that look alike come from different tables or passages of the source. Marks after values point to notes of the source that are not given here.

Assays:
[1] = biological target: human α1β2γ2L GABAA receptor (Homo sapiens, UniProt P14867+P18507+P47870); test: Two electrode voltage clamp of GABAA receptor currents in Xenopus oocytes; type: cell-based; details: for Imax of GABA current enhancement / nH of GABA current enhancement: 3 μM GABA (~EC5); for nH of GABA concentration response curve in the presence of drug: 6 μM 6; for nH of GABA concentration response curve in the presence of drug / Shift in GABA dose response curve to the left: 4.4 μM propofol; for Shift in GABA dose response curve to the left: twice the tadpole anesthesia EC50: 6 μM 6
Chain of human α1β2γ2L GABAA receptor (P14867 28-456): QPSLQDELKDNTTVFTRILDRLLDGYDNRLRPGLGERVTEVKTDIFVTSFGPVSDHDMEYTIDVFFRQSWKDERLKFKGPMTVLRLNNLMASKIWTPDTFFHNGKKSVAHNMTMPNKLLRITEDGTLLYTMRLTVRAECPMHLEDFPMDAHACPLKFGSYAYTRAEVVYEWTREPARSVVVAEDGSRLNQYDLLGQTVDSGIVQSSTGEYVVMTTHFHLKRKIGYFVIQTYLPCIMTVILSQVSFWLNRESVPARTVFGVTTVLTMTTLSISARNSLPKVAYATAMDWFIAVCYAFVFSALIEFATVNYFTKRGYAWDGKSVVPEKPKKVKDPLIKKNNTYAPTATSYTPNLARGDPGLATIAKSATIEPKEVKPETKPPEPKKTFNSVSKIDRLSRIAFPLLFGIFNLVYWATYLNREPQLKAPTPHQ
Chain of human α1β2γ2L GABAA receptor (P47870 25-512 limits assumed): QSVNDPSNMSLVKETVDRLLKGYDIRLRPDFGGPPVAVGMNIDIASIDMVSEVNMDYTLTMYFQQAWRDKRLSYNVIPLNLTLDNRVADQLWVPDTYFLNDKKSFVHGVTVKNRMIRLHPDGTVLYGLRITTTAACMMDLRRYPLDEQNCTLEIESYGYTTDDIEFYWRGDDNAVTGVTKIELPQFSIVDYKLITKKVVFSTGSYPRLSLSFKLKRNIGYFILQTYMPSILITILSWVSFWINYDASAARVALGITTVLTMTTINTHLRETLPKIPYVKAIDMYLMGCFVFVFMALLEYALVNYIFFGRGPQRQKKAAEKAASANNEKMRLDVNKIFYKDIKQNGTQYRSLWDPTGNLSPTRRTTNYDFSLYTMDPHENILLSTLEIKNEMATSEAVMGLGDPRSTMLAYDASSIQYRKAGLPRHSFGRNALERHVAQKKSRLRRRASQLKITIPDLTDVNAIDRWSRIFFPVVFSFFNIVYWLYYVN
Chain of human α1β2γ2L GABAA receptor (P18507 40-475): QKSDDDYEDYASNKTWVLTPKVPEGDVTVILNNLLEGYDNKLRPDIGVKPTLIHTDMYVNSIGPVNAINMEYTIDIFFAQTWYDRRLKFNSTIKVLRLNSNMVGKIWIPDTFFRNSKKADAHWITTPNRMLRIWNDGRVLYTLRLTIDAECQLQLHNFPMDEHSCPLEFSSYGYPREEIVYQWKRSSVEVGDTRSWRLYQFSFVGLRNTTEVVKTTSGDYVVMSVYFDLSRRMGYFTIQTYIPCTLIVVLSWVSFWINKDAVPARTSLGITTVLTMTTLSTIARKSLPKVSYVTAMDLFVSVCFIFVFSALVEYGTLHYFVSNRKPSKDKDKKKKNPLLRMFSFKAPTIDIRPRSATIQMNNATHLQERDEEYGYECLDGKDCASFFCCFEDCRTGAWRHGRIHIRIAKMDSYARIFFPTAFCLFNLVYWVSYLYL

[2] = biological target: T1, Torpedo nACh receptor (Tetronarce californica, UniProt P02710+P02712+P02714+P02718); test: Inhibition of ACh-elicited currents of Torpedo nACh receptors in Xenopus oocytes; type: cell-based; details: 10 μM ACh (~EC20)
T1 sequence (P02710 25-461): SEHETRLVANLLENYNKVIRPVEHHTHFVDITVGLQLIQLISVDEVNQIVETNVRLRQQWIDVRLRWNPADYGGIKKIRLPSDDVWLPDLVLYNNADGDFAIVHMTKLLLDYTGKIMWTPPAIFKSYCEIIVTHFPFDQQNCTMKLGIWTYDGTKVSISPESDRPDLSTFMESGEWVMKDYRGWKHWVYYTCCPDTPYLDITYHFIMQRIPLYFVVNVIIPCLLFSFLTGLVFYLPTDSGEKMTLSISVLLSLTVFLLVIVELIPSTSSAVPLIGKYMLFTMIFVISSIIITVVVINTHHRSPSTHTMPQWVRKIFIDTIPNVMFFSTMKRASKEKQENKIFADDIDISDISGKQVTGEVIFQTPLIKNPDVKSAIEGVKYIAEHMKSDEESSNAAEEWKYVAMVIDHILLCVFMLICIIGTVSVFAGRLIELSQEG
T1 sequence (P02712 25-493): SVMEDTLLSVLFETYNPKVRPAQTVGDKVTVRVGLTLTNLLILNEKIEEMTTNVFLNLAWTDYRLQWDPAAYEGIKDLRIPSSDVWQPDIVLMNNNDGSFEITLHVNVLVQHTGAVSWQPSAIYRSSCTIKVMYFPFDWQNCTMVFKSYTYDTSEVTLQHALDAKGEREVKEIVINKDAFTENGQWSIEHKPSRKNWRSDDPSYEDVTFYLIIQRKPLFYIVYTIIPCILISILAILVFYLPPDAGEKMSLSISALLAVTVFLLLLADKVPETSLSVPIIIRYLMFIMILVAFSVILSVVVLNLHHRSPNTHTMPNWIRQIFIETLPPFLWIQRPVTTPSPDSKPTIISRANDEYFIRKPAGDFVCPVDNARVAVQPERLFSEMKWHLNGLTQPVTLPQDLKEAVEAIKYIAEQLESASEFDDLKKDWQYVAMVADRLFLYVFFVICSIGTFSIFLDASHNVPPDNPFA
T1 sequence (P02714 18-506): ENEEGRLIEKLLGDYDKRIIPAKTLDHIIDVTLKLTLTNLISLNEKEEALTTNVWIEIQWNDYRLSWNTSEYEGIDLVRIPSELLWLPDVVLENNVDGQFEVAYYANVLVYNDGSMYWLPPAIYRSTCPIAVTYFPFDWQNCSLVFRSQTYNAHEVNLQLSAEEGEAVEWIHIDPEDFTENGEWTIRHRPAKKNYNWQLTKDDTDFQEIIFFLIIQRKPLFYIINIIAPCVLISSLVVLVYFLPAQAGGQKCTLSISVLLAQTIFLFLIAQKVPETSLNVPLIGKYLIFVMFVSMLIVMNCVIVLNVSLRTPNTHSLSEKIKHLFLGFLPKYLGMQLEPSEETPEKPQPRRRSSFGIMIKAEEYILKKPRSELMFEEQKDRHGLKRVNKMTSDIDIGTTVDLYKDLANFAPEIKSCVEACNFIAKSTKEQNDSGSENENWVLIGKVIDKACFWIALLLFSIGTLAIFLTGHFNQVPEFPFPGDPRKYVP
T1 sequence (P02718 22-522): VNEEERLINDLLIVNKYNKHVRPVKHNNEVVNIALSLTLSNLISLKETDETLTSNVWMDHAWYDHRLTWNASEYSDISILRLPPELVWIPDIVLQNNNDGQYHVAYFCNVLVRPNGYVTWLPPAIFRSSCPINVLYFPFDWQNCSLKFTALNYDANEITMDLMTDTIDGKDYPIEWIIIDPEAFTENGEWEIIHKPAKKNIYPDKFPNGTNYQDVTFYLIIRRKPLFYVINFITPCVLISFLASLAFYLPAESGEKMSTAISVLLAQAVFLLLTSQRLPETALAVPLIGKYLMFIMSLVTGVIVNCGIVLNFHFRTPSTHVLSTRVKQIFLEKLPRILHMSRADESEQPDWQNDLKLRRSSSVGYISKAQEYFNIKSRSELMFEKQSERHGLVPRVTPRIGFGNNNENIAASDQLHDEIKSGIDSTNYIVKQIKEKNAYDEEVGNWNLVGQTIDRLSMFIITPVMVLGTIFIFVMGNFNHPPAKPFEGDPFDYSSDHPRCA
Summary of the method: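 Two-electrode voltage clamp at room temperature on Xenopus oocytes. Oocytes were injected with ~25 ng Torpedo subunit cRNA at 2α:1β:1γ:1δ, clamped at −50 mV and perfused with ND96 (pH 7.5) at ~2 mL/min. 10 μM ACh was applied, then ACh plus rising test compound (10 mM DMSO stock diluted in ND96). Applications lasted 15–20 s with ~3 min washes. Currents were normalized to ACh alone and fit to a logistic equation; 3 oocytes.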

[3] = biological target: α1β3γ2 GABAA receptors (benzodiazepine site) (Homo sapiens, UniProt P14867+P18507+P28472); type: binding; details: for Enhancement of specific [3H]flunitrazepam binding: maximal effect; for effect on [3H]flunitrazepam binding above 40 μM: above 40 μM up to 400 μM
Chain of α1β3γ2 GABAA receptors (benzodiazepine site) (P14867 28-456): as the sequence (P14867 28-456) above
Chain of α1β3γ2 GABAA receptors (benzodiazepine site) (P28472 26-473): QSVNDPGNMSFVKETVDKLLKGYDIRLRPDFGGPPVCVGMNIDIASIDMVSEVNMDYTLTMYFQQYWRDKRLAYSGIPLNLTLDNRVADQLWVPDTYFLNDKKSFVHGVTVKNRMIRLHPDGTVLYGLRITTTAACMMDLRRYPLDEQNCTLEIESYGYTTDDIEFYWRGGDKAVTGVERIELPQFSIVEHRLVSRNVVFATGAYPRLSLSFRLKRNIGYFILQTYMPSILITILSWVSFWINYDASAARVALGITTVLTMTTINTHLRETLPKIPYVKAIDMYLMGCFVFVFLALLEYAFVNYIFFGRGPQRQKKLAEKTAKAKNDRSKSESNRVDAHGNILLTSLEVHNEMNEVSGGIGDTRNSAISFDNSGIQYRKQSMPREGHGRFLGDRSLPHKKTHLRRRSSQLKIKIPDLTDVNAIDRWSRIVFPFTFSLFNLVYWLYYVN
Chain of α1β3γ2 GABAA receptors (benzodiazepine site) (P18507 40-475): as the sequence (P18507 40-475) above

[4] = system: Xenopus laevis tadpoles; test: General anesthetic potency, loss of righting reflexes; type: in vivo; details: recovery in fresh solution overnight
[5] = Octanol/water partition coefficient by HPLC; type: physicochemical; details: estimated by HPLC of both phases
[6] = biological target: α1β3γ2 GABAA receptors (agonist site) (Homo sapiens, UniProt P14867+P18507+P28472); test: Modulation of [3H]muscimol binding to GABAA receptor membranes from HEK293 cells
Chain of α1β3γ2 GABAA receptors (agonist site) (P14867 28-456): as the sequence (P14867 28-456) above
Chain of α1β3γ2 GABAA receptors (agonist site) (P28472 26-473): as the sequence (P28472 26-473) above
Chain of α1β3γ2 GABAA receptors (agonist site) (P18507 40-475): as the sequence (P18507 40-475) above

[7] = Stability in aqueous buffer at 4°C; type: physicochemical; details: 0.01M Tris/HCl pH 7.4, concentration close to saturation
Summary of the method: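 Excess test compound was stirred 24 h in 0.01 M Tris/HCl, pH 7.4, and centrifuged at 10,000g to give a near-saturated solution. This was stored at 4°C and monitored over time by reverse-phase HPLC (acetonitrile elution).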

[8] = biological target: T1, Torpedo nACh receptor; test: Photoincorporation of [3H]6 into nACh receptor-rich Torpedo membranes; type: binding; details: for effect on nACh receptor subunit photolabeling by [3H]6: absence of agonist (resting state), 100 μM drug
Summary of the method: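 Electric-organ membranes were held at 2 mg protein/mL in Torpedo saline (pH 7.0) with 1 mM oxidized glutathione. Aliquots (160 pmol ACh sites) were equilibrated 30 min with 1.7 μM tritiated test compound (12 Ci/mmol), alone or with 100 μM tetracaine, 100 μM phencyclidine, 300 μM parent anesthetic and/or 1 mM carbamylcholine. Samples were UV-irradiated (365 nm) on ice for 30 min, then run on SDS-PAGE. Read-outs were fluorography (2 weeks) and scintillation counting of excised subunit bands.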

[9] = system: Xenopus laevis tadpoles; details: read-out: General Anesthesia LoRR EC50, cited from earlier work
[10] = system: GABAA receptor; details: cited from earlier work
[11] = pure propofol in water; cited from earlier work
[12] = added to carbamylcholine-treated samples

Compound	Imax of GABA current enhancement [1] [%]	nH of GABA current enhancement [1]	nH of GABA concentration response curve in the presence of drug [1]	Shift in GABA dose response curve to the left [1]	nH of ACh current inhibition [2]	Enhancement of specific [3H]flunitrazepam binding ([3]; 1.5 nM [3H]flunitrazepam)	effect on [3H]flunitrazepam binding above 40 μM [3]	pEC50 ([9]; ref Hall et al, 2010 [13])	effect on nACh receptor subunit photolabeling by [3H]6 [8]	further results
CC(C)c1cc(CCCC2(C)N=N2)cc(C(C)C)c1O [Compound 6, 2,6-Diisopropyl-4-[3-(3-methyl-3H-diazirin-3-yl)-propyl]-phenol]	22 ± 6	1.4 ± 1.3	0.9 ± 0.2	9 ^a fold	0.9 ± 0.2	~ 150%	caused no further change	–	–	pEC50 [3]: ~6.30; reversibility of anesthesia [4]: reversible; octanol/water partition coefficient [5]: 15,600 ± 1200; pEC50 [6]: ~6.30; time stable in buffer [7]: at least 2.5 days
CC(C)c1cc(CCCC2(C)N=N2)cc(C(C)C)c1O [[^3H]6, ^3H-2,6-Diisopropyl-4-[3-(3-methyl-3H-diazirin-3-yl)-propyl]-phenol]	–	–	–	–	–	–	–	–	–	carbamylcholine-enhanced 3H photoincorporation in nACh receptor α-subunit ([8]; 1.7 μM [3H]6): 3000 cpm; fraction of nACh receptor α-subunits photolabeled ([8]; 1.7 μM [3H]6, carbamylcholine-enhanced): 0.2%
CC(C)c1ccc(C2(C(F)(F)F)N=N2)cc1O [m-TFD-propofol, 2-isopropyl-5-[3-(trifluoromethyl)-3H-diazirin-3-yl]phenol]	–	–	–	–	–	–	–	5.51	–	Direct activation ([10]; m-TFD-propofol at 30 μM, ref Hall et al, 2010 [13]): no direct agonist activity
c1ccc(C2(N3CCCCC3)CCCCC2)cc1 [phencyclidine]	–	–	–	–	–	–	–	–	little effect	additional decrease of [3H]6 photoincorporation [8, 12]: ~ 20%
CC(C)c1cccc(C(C)C)c1O [propofol, 2,6-diisopropylphenol]	16 ± 3	1.7 ± 1.2	1.1 ± 0.3	11 ^a fold	0.8 ± 0.1	~ 200%	caused a rapid decrease in binding	5.55	–	pEC50 ([9]; ref Krasowski et al, 2001 [2]): 5.72; saturated concentration in water [11]: 1 ± 0.02 mM; Direct activation, current as % of maximal GABA response ([1]; absence of GABA): 30–50%; Enhancement of [3H]flunitrazepam binding ([3]; 1.5 nM [3H]flunitrazepam): 2x ^a; additional increase of [3H]6 photoincorporation [8, 12]: ~ 20%; Enhancement of [3H]muscimol binding ([6]; 3 nM [3H]muscimol): 2.4x ^a; effect on [3H]muscimol binding above 30 μM ([6]; above 30 μM): caused a sharp decrease in binding; Direct activation, currents as % of the maximal GABA response ([10]; propofol alone): 30 – 70%; Direct activation ([10]; ref Krasowski et al, 2001 [2]): 67%
CCCCNc1ccc(C(=O)OCCN(C)C)cc1 [tetracaine]	–	–	–	–	–	–	–	–	little effect; also recorded: no effect	–
